From ChEMBL document CHEMBL1125290, “Bis basic substituted diaminobenzobisthiazoles as potential antiarthritic agents” (1992) come the findings set out here.

Holding throughout (format): functional
The test system of one assay is Mus musculus. The assay can be described thus: Percent suppression of plaque forming cells in spleen cell suspension at a dose of 125 mg/kg, po. in AKR mice.
Assay [1] is filed under the species Rattus norvegicus. The assay can be described thus: Antiinflammatory activity in D-adjuvant induced arthritis in rat measured by the change in body weight. Also noted: concentration or dose not given beside the values.
For assay [2], the system named is Rattus norvegicus. Nature of the assay: Antiinflammatory activity against carrageenan induced rat paw edema (CPE), dosed orally. In a few lines: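 Male Sprague–Dawley rats (150 ± 10 g), five per group. Compound or vehicle given orally in 0.5% methylcellulose 1 h before subplantar injection of 0.1 mL 1% carrageenan in saline into the right hind paw. Paw volume measured by mercury displacement before dosing and 3 h after carrageenan; the difference is the edema volume. ANOVA with Dunnett's t test.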

Assay [3] deals with Rattus norvegicus. Nature of the assay: Antiinflammatory activity dosed orally against D-adjuvant arthritis in uninjected rat paw at 100 mg/Kg. The note with it: po.
For assay [4], the system named is Rattus norvegicus. Nature of the assay: Antiinflammatory activity dosed orally against D-adjuvant arthritis in injected rat paw at 100 mg/Kg. The note with it: po.
For assay [5], the system named is Rattus norvegicus. The assay can be described thus: Antiinflammatory activity dosed orally against D-adjuvant arthritis in injected rat paw at 50 mgKg.

What is called Inhibition is the share of the control response that was lost under treatment. The term inhibition in vivo denotes the change of the read-out against control, counted positive when it falls. Turning to `CCN(CC)CCOc1ccc2c(c1)C(=O)c1cc(OCCN(CC)CC)ccc1-2` [TILORONE], the results for the Activity in the assay on Mus musculus and in the assay listed under Rattus norvegicus [1] were 28% and 10%, respectively. For the same compound, the Inhibition worked out at 0% in the assay with Rattus norvegicus [2] and 53% in the assay on Rattus norvegicus [5]. For the same compound, the inhibition in vivo at 100 mg/kg in the assay with Rattus norvegicus [3] came to 45%; in the assay with Rattus norvegicus [4], 59%.
